Series [1] has as its target T1, G-protein coupled receptor 68 (Homo sapiens, UniProt Q15743). Put plainly: Positive allosteric modulator activity at GPR68 expressed in human HEK293T cells assessed as proton-mediated calcium release at 10 uM incubated for 10 mins by Fluo-4 Direct calcium dye based FLIPR assay (reference value: 1.30 %). In kind it is functional, cell-based.
Series [2] in a line: Positive allosteric modulator activity at GPR68 E160K mutant transfected in human HEK293T cells assessed as proton-mediated calcium release at 10 uM incubated for 10 mins by Fluo-4 Direct calcium dye based FLIPR assay (reference value: 1.38 +/- 0.01 %). The following applies: HEK-293T, condition central nervous system disease.
The nature of series [3]: Positive allosteric modulator activity at GPR68 R189L mutant transfected in human HEK293T cells assessed as proton-mediated calcium release at 10 uM incubated for 10 mins by Fluo-4 Direct calcium dye based FLIPR assay (reference value: 1.42 +/- 0.01 %). The following applies: HEK-293T, condition central nervous system disease.
The nature of series [4]: Positive allosteric modulator activity at GPR68 R189M mutant transfected in human HEK293T cells assessed as proton-mediated calcium release at 10 uM incubated for 10 mins by Fluo-4 Direct calcium dye based FLIPR assay (reference value: 1.43 +/- 0.01 %). Conditions: HEK-293T, condition central nervous system disease.
A short description of series [5]: Positive allosteric modulator activity at GPR68 H269F mutant transfected in human HEK293T cells assessed as proton-mediated calcium release at 10 uM incubated for 10 mins by Fluo-4 Direct calcium dye based FLIPR assay (reference value: 1.57 +/- 0.01 %). Conditions: HEK-293T, condition central nervous system disease.
The nature of series [6]: Positive allosteric modulator activity at GPR68 R189L mutant transfected in human HEK293T cells assessed as proton-mediated calcium release at 10 uM incubated for 10 mins by Fluo-4 Direct calcium dye based FLIPR assay (reference value: 6.85 +/- 0.02). In kind it is cell-based. Conditions: HEK-293T.
A short description of series [7]: Positive allosteric modulator activity at GPR68 E160A mutant expressed in human HEK293T cells assessed as cAMP production in presence of H+ proton by Split-luciferase based luminescence counter analysis (reference value: 6.6+/-0.3 %). The following applies: HEK-293T, condition central nervous system disease. An outline of the steps: (§1)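 Proton concentration-response of GPR68 (wild type or E160A/K/Q, R189L/M, H269F mutants) in transiently transfected HEK293-T cells. Read-out: GloSensor cAMP, with luciferin loading 90 min at 37°C at pH 8.4. Run with and without increasing modulator concentrations; 20 min at room temperature before luminescence. Proton KA fixed to the proton EC50 without modulator. KB, τA, α, β fitted globally with an operational allosteric model. n=4.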
(In general: Changes in cAMP serve as a functional read-out for many G protein-coupled receptors.)

Series [8] in a line: Positive allosteric modulator activity at GPR68 E160Q mutant expressed in human HEK293T cells assessed as cAMP production in presence of H+ proton by Split-luciferase based luminescence counter analysis (reference value: 17.0+/-1.5 %). The following applies: HEK-293T, condition central nervous system disease. An outline of the steps:
as §1

Series [9] can be described thus: Positive allosteric modulator activity at GPR68 R189L mutant expressed in human HEK293T cells assessed as cAMP production in presence of H+ proton by Split-luciferase based luminescence counter analysis (reference value: 1.4 %). The following applies: HEK-293T, condition central nervous system disease. The method, boiled down: as §1
Series [10] in a line: Positive allosteric modulator activity at GPR68 R189M mutant expressed in human HEK293T cells assessed as cAMP production in presence of H+ proton by Split-luciferase based luminescence counter analysis (reference value: 3.7 %). Conditions: HEK-293T, condition central nervous system disease. An outline of the steps: as §1
The nature of series [11]: Positive allosteric modulator activity at GPR68 E160K mutant expressed in human HEK293T cells assessed as cAMP production in presence of H+ proton by Split-luciferase based luminescence counter analysis (reference value: 6.70+/-0.08). In kind it is cell-based. The following applies: HEK-293T. The method, boiled down: as §1
Series [12] can be described thus: Positive allosteric modulator activity at GPR68 E160Q mutant expressed in human HEK293T cells assessed as cAMP production in presence of H+ proton by Split-luciferase based luminescence counter analysis (reference value: 6.83+/-0.09). In kind it is cell-based. The following applies: HEK-293T. An outline of the steps:
as §1

Series [13] is described as follows: Binding affinity to GPR68 E160A mutant expressed in human HEK293T cells assessed as cAMP production in presence of H+ proton by Split-luciferase based luminescence counter analysis. Conditions: condition central nervous system disease. The method, boiled down:
as §1

The nature of series [14]: Binding affinity to GPR68 E160K mutant expressed in human HEK293T cells assessed as cAMP production in presence of H+ proton by Split-luciferase based luminescence counter analysis. Conditions: condition central nervous system disease. The method, boiled down: as §1
The nature of series [15]: Binding affinity to GPR68 H269F mutant expressed in human HEK293T cells assessed as cAMP production in presence of H+ proton by Split-luciferase based luminescence counter analysis. Conditions: condition central nervous system disease. The method, boiled down:
as §1

The next series has as its target Adenosine receptor A2a (Homo sapiens, UniProt P29274). Put plainly: Antagonist activity against A2A adenosine receptor (unknown origin) transfected in human HEK293T cells assessed as inhibition constant […] by luminescence counter analysis. In kind it is functional, cell-based.
In series [16] the target is C-X-C chemokine receptor type 4 (Homo sapiens) (UniProt P61073). Briefly: Agonist activity against CXCR4 receptor (unknown origin) transfected in human HEK293T cells at 10 uM incubated for 15 mins in presence of CXCL12 by luminescence counter analysis. The format is functional, cell-based. The method, boiled down:
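HEK293-T cells transiently transfected with CXCR4 and the GloSensor cAMP reporter, plated in DMEM with 1% dialyzed FBS. Test compound at 10 μM in 20 mM HEPES/HBSS, pH 7.4, 15 min at room temperature. Agonist mode: luciferin (4 mM final) plus 200 nM isoproterenol added, 20 min. Antagonist mode: compound 10 min, then reference agonist at EC80 for 10 min, then luciferin/isoproterenol. Luminescence read. CXCL12 (1 or 3 μM) is the agonist control and AMD3100 (10 μM) the antagonist control. n=2.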

For series [17], the target named is T1, G-protein coupled receptor 68. Put plainly: Positive allosteric modulator activity at HA-tagged GPR68 expressed in human HEK293T cells assessed as activation of PKA at pH 7.4 by immunoblotting analysis. The following applies: filed as positive allosteric modulator. In kind it is cell-based. An outline of the steps: (§2)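 HEK293 cells stably expressing N-terminal HA-tagged human GPR68 (vector-only line as control), selected with 250 μg/ml G418. Confluent cells were switched to Hams-F12 at pH 8.0 or 7.4 for 1 h, then given vehicle or 50 μM compound for 10 min. Lysate immunoblots were probed for HA, total VASP, p-p42/p44 and β-actin, read with infrared-fluorophore secondaries.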
On the technique in general: A western blot detects proteins with antibodies after separation by electrophoresis.

The target is the same in series [18]. Put plainly: Positive allosteric modulator activity at HA-tagged GPR68 expressed in human HEK293T cells assessed as activation of p42/p44 MAP kinase at pH 7.4 by immunoblotting analysis. In kind it is cell-based. The following applies: filed as positive allosteric modulator. The method, boiled down:
as §2

The species named for series [19] is Mus musculus. Briefly: […] activity against GPR68 knockout C57BL/6 mouse assessed as contextual memory retrieval. In kind it is functional, organism-based. The method, boiled down: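 Fear conditioning in wild-type and GPR68 KO C57BL/6J congenic mice. Training was 8 min: 3 pairings of a 30-s, 90 dB, 5 kHz tone with a 2-s, 0.6 mA foot shock. Context freezing scored at 24 h over 5 min; cue test at 48 h over 6 min. Freezing defined as no movement for 0.5 s. Compound 10 mg/kg in 10% Tween 80 or saline, 30 min before training. n=6–8 per group. Two-way ANOVA with Bonferroni post-hoc test.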

Series [20] can be described thus: Toxicity in C57BL/6 mouse assessed as cued memory retrieval by Morris water maze test. The following applies: in vivo.
Series [21] is filed under the species Mus musculus. Briefly: Antipsychotic activity against GPR68 knockout C57BL/6 mouse assessed as cued memory retrieval by Morris water maze test. The format is functional, organism-based.

Each structure is given as a SMILES string. Calls of active or inactive are those of the source.

T1 sequence (Q15743 whole entry): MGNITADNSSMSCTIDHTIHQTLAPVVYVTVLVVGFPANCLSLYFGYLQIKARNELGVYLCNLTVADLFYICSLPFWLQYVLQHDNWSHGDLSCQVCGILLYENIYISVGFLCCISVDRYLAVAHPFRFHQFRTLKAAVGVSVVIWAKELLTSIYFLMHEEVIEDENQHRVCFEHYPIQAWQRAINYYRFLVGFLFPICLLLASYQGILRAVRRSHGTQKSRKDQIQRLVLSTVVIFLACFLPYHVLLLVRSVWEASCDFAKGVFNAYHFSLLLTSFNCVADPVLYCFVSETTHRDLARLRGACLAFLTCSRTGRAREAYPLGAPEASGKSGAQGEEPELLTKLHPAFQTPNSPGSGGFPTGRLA
Sequence of C-X-C chemokine receptor type 4 (Homo sapiens) (P61073 whole entry): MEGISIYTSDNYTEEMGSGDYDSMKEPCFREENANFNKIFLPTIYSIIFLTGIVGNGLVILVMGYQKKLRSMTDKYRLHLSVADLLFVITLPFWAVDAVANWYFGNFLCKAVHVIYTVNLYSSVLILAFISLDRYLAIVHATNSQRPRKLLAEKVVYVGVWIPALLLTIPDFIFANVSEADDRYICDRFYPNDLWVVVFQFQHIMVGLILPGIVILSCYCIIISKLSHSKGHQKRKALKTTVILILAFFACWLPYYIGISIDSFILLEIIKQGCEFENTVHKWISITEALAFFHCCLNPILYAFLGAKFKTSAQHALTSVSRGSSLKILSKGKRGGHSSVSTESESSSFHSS
Sequence of Adenosine receptor A2a (P29274 whole entry): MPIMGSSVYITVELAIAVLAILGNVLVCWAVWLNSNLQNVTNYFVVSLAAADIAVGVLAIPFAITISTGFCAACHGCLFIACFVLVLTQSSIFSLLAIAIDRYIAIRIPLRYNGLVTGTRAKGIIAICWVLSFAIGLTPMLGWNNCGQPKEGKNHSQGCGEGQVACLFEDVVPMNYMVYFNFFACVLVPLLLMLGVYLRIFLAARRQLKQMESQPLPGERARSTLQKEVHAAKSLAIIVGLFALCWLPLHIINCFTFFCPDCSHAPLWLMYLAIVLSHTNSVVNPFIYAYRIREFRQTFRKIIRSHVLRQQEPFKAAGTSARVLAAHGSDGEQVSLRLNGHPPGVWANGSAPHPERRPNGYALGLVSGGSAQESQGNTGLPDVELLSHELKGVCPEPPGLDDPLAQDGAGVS

On to `Nc1nc(NCc2ccccc2)nc(-c2ccccc2CO)n1` [Ogerin], for which the Emax (usually the maximal effect, on the per cent scale that the assay sets) in [1] amounted to 1.07%; in series [7] it was 11.7%; in series [8], 27.5%; in [9], 5.3%; in series [10], 10%. The Emax at 10 µM in series [2] stood at 1.12%; in [3] it was 1.35%; in [4] it was 1.36%; in series [5] it was 1.56%. For the same molecule, the EC50 (as a rule, the concentration needed to bring the measured effect to its halfway point) in series [6] was 87.1 nM; in series [11] it was 77.6 nM; in series [12] it was 26.9 nM. Moreover, the pKb (usually the Kb on a negative log10 scale, so that one unit is a factor of ten) in series [13] was 4.67; in [14], 4.98; in series [15] it was 4.33. Besides, at Adenosine receptor A2a, the Ki (in general, a dissociation constant, usually derived from enzyme kinetics or from competition with a known ligand) stood at 220 nM. Moreover, the result (in [16]; in the series listed under Mus musculus [19]; in the series listed under Mus musculus [21]) was inactive. The outcome in series [17] and in series [18] was Active. Further, the Activity result in series [20] is recorded as “Non-Toxic”.

The record behind these values is ChEMBL document CHEMBL5661984, “Allosteric ligands for the pharmacologically dark receptors GPR68 and GPR65” (Nature, 2015).
